hERG protect = shields human hERG channel from block by proarrhythmic agents; 0.51% of 310,000 active; activation (rescue from dofetilide block), less the hit threshold, % at 10 µM; CHO-hERG, FluxOR thallium flux, dofetilide IC70 present;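 active = activation above the mean of controls blocked by dofetilide plus 5 SD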;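 also: thallium influx through hERG after potassium depolarization seen as dye fluorescence rise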
KCNK9 inh = inhibitors of human KCNK9 two-pore domain potassium channel | Q9NPC2 | HEK293 KCNK9, FluxOR thallium flux fluorescence; active compounds read low | B-score at 10 µM | 1.2% of 310,000 active | AID 488922;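 active = ratio B-score over 3 SD below the library mean, with starting fluorescence within 5 SD of its mean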;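 also: negative B-score means less thallium flux so channel inhibition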
Target sequence (Q9NPC2 whole entry, looked up, the tested form may be a part): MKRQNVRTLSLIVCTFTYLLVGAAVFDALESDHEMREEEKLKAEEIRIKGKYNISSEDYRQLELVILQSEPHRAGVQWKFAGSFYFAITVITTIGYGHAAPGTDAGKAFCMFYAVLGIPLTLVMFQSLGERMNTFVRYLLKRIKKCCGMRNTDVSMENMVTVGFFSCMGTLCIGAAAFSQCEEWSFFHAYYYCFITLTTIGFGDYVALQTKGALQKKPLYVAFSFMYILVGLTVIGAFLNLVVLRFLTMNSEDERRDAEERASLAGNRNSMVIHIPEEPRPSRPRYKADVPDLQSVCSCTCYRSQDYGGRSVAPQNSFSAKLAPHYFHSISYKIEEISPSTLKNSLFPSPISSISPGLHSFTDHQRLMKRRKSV
KCNQ1 pot = potentiators or activators of human KCNQ1 potassium channel; CHO-K1 KCNQ1, thallium flux FluxOR fluorescence; active compounds read high; B-score at 10 µM; 0.35% of 310,000 active; AID 2648;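 active = fluorescence ratio B-score, a plate-corrected score, at least three library SD, with initial intensity B-score within 5 SD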
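Assay system: stable KCNQ1 CHO-K1 line; medium: assay buffer, equal DMSO in all wells; timing: 90 min dye loading and 20 min compound exposure, both at room temperature; technique: kinetic FluxOR thallium fluorescence, 10-s 1-Hz baseline, 110-s post-stimulus read; read-out basis: B score of baseline-normalized fluorescence ratio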
KCNK3 inh = human KCNK3 channel inhibition, primary screen | B-score at 10 µM | 0.84% of 340,000 active | CHO-KCNK3 thallium flux, FluxOR fluorescence; active compounds read low;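 active = B-score under library mean minus 4 SD, starting fluorescence ratio at most library mean plus 5 SD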;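 also: more negative B-score means stronger inhibition of thallium flux through KCNK3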
Target sequence (O14649 whole entry, looked up): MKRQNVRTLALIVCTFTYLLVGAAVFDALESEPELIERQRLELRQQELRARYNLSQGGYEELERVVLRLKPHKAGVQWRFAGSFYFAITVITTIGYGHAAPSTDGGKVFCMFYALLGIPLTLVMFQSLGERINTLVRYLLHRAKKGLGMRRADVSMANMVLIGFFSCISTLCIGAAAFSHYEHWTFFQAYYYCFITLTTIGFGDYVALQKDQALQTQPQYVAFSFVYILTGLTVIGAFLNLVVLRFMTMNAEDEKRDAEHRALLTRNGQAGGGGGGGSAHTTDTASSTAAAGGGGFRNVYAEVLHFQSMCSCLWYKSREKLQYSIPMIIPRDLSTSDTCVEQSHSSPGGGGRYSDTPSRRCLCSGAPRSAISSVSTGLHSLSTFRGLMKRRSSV
KCNQ1 block = inhibitors of human KCNQ1 potassium channel; CHO-K1 KCNQ1, FluxOR thallium flux fluorescence; active compounds read high; P51787; 1.3% of 310,000 active; B-score at 10 µM;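 active = compounds whose thallium flux B-score, printed positive for inhibition, exceeds three library SD while starting fluorescence stays within three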;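 also: channel opened by potassium depolarization with thallium stimulus after 20 min compound exposure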
KCNK9 inh conf = confirmation of human KCNK9 potassium channel inhibitors; 43% of 4,900 active; shares compounds with KCNK9 inh; inhibition, % at 10 µM; HEK293 KCNK9 cells, FluxOR thallium flux fluorescence; AID 492992;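 active = thallium signal inhibited by more than 5 SD of the compound-free buffer control wells, on both duplicate plates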
Kir21 sel = tests whether KCNK9 modulators also affect mouse Kir2.1; shares compounds with KCNK9 inh; Kir2.1 cells, FluxOR thallium flux fluorescence; inhibition, % at 10 µM; 4% of 4,900 active;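 active = thallium signal drop more than 5 SD beyond the mean of the no-compound control wells, seen in both duplicate plates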;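 also: signal is fluorescence rise after thallium addition divided by baseline fluorescence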
KCNK9 uninduced = second check of KCNK9 modulator effects in non-induced HEK293 cells. FluxOR thallium flux. 40% of 4,900 active. shares compounds with KCNK9 inh. inhibition, % at 10 µM;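 active = thallium signal drop beyond 5 SD of the untreated control mean, on both duplicate plates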
KCNK3 inh conf = human KCNK3 channel inhibition, confirmation assay; 99% of 2,400 active; CHO-KCNK3 thallium flux, FluxOR fluorescence; 0% buffer, 100% carvedilol maximal block; ratio percent of control, % at 10 µM; shares compounds with KCNK3 inh;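 active = ratio percent of control, averaged over triplicates, above buffer control mean plus 5 SD, cut at about 64% in these data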;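 also: ratio is the fluorescence rise from min to max over baseline after thallium stimulus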
KCNK3 uninduced = KCNK3 inhibitor counter-screen hit in non-induced cells; shares compounds with KCNK3 inh; thallium flux ratio (lower = more inhibition) at 10 µM; 40% of 2,400 active; non-induced KCNK3 parental cells, FluxOR thallium flux; active compounds read low; AID 651747;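 active = thallium flux ratio, averaged over three wells, more than 5 SD below the buffer control mean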;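 also: host cells are CHO cells without KCNK3 induction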
Hits are given with their value; n = inactive; x = no result given. In the library only some 3.1% were active in any assay of this set; here they are far more common.

SMILES | hERG protect | KCNK9 inh | KCNQ1 pot | KCNK3 inh | KCNQ1 block | KCNK9 inh conf | Kir21 sel | KCNK9 uninduced | KCNK3 inh conf | KCNK3 uninduced
C=CCC(c1ccccc1F)N(CCN1CCOCC1)C(=O)Nc1cccc(Cl)c1 (centres undefined) | n | -13 | n | -8.9 | n | 57% | n | 40% | 127 | 0.14
COc1cc2c(cc1OC)C(c1cccc([N+](=O)[O-])c1)N(C(=O)c1ccc(F)cc1)CC2 (centres undefined) | n | -17 | n | -11 | 11 | 74% | n | 38% | 96 | 0.15
CCOc1ccc(NC(=O)CSc2nc(=O)n(CCCN3CCOCC3)c3c2CCC3)cc1 | n | n | n | n | n | x | x | x | x | x
Cc1ccc(C(=O)N/N=C2\SCC(=O)N2c2cc(C)ccc2C)cc1 | n | n | n | n | n | n | n | n | x | x
CCc1nc2ccccc2nc1N1CCN(S(=O)(=O)c2ccc(Cl)cc2)CC1 | n | n | n | n | n | x | x | x | x | x
CC/C(=N/N=C(/CC)c1ccc(O)cc1)c1ccc(O)cc1 | n | -15.2 | n | -9.62 | n | 55.5% | n | 30.5% | 92.0 | n
O=C(COC(=O)/C=C/c1ccc(F)cc1)Nc1ccc(S(=O)(=O)N2CCOCC2)cc1 | x | x | x | n | x | x | x | x | x | x
O=C(C1CC1)N(Cc1ccco1)c1nc(-c2ccccc2)cs1 | n | -11.8 | n | -9.55 | n | 30.5% | n | 49.0% | 109.3 | n
CC1(C)Cc2cccc(C(=O)Nc3ccc(Cl)cc3)c2O1 | n | -10.5 | n | -11.9 | n | 46.5% | n | n | 89.0 | 0.157
COc1ccc(OC)c2c1C(=O)C(Cl)=C(Cl)C2=O | n | -9.8 | n | -8.9 | 10 | 58% | 41% | 87% | 151 | 0.089
COc1ccc(-c2nc(SCc3ccccc3)n(S(C)(=O)=O)n2)cc1 | n | n | n | n | n | x | x | x | x | x
O=C(NCc1nc2ccccc2[nH]1)c1ccc(Cl)c(S(=O)(=O)N2CCCC2)c1 | n | n | n | n | n | x | x | x | x | x
Cc1cc2c(=O)n(Cc3ccco3)c(SCC(=O)N3CCCc4ccccc43)nc2s1 | n | n | n | n | n | n | n | n | x | x
O=C(Nc1cccc(S(=O)(=O)N2CCCC2)c1)c1ccco1 | x | x | x | n | x | x | x | x | x | x
CN(Cc1ccccc1)C(=S)Nc1cccnc1 | n | n | n | n | n | x | x | x | x | x
CCOc1ccc(C(C)(C)C)cc1S(=O)(=O)n1nc(C)cc1C | n | -9.6 | n | -8.8 | 6 | 54% | n | 38% | 113 | n
COc1cc(-c2nnc(COc3ccc4ccccc4c3)o2)cc(OC)c1OC | n | n | n | n | n | n | n | n | x | x
CCOc1ccc(S(=O)(=O)NCc2ccncc2)cc1 | n | n | n | n | n | x | x | x | x | x
CCOC(=O)C1CCCCN1S(=O)(=O)c1ccc2c(c1)CC(C)N2C(=O)C1CCC1 (centres undefined) | n | n | n | n | n | x | x | x | x | x
CCc1ccc(CSc2nccn2-c2ccccc2)cc1 | n | n | n | n | n | n | n | n | x | x
COc1cc(O)cc2c1[C@@H]1Oc3c(ccc(O)c3CC=C(C)C)[C@@H]1CO2 | n | -12 | n | n | n | 54% | n | n | 137 | 0.12
CC(=O)c1sc2nc(-c3cccs3)ccc2c1N | n | n | n | n | n | x | x | x | x | x
CCCCCCNC(=O)CC(c1ccccc1)c1cc(Br)ccc1O (centres undefined) | n | -11 | n | -9.8 | n | 51% | n | 32% | 119 | 0.15
Cc1c(CCOC(=O)C23CC4(C)CC(C)(CC(C)(C4)C2)C3)sc[n+]1CC(=O)c1ccccc1 | n | n | n | n | n | x | x | x | x | x
CC(C)c1ccccc1NC(=O)c1cccc(NC(=O)c2ccccc2)c1 | n | -10 | n | -10 | n | 40% | n | n | 106 | n
SMILES | hERG protect | KCNK9 inh | KCNQ1 pot | KCNK3 inh | KCNQ1 block | KCNK9 inh conf | Kir21 sel | KCNK9 uninduced | KCNK3 inh conf | KCNK3 uninduced
O=C(NNC(=O)c1cc(-c2ccc(Cl)cc2)nc2ccccc12)c1csc(N2CCOCC2)n1 | n | -10 | n | -9 | n | 28% | n | n | 80 | n
CSCc1c(C(=O)Nc2ccc3c(c2)OCO3)oc2ccccc12 | n | -9.5 | n | -8.7 | n | 39% | n | 30% | 124 | 0.15
Cc1cc2c(=O)n(Cc3ccco3)c(SCC(=O)NCc3ccco3)nc2s1 | n | n | n | n | n | x | x | x | x | x
COc1cccc(/C=N/Nc2ncnc3scc(-c4ccccc4)c23)c1O | n | n | n | n | n | n | n | n | x | x
Cc1ccc(C2(c3ccccc3)NC(=O)N(CC(=O)NCc3ccccc3)C2=O)cc1C (centres undefined) | x | x | x | n | x | x | x | x | x | x
CCOC(=O)C(C)Sc1cc(CS(=O)(=O)c2ccccc2)nc(-c2ccccc2)n1 (centres undefined) | n | -10.3 | n | -8.76 | n | 58.0% | n | 28.0% | 125.0 | n
Cc1c(Cl)cccc1-n1nnnc1-c1cccs1 | n | -9.3 | n | -11 | n | 44% | n | 32% | 108 | n
COc1ccc(C(=O)C2CCCN(C(=O)c3cccc(N(C)C)c3)C2)cc1OC (centres undefined) | n | n | n | n | n | n | n | n | x | x
COc1ccc(-c2nc3ccccn3c2NCc2ccc3c(c2)OCO3)cc1 | n | -9.6 | n | -9.7 | n | 48% | n | n | 110 | n
CCOc1cc(CN2CCN(c3cccc(C(F)(F)F)c3)CC2)ccc1OC | n | n | n | n | n | n | n | n | x | x
COc1ccccc1OCC(=O)Nc1cccc(-c2nc3ccccc3o2)c1 | n | -12 | n | n | n | 45% | n | n | 114 | n
O=C(CSc1nnc(-c2cccc(F)c2)o1)N1CCCC1 | n | n | n | n | n | x | x | x | x | x
O=C(Nc1cccc(NC(=O)c2ccccc2Cl)c1)c1cccs1 | n | -13 | n | n | n | 57% | n | 28% | 112 | n
CCCN1CCCc2cc(CN(CCCN3CCOCC3)C(=O)Nc3ccc(OCC)cc3)ccc21 | n | n | n | n | n | n | n | n | x | x
CC(O)CNCCCOc1ccc(Cl)cc1C(C)(C)C (centres undefined) | n | n | n | n | n | x | x | x | x | x
Cc1cccc(COCC(Cc2ccccc2)N2CCN(C(=O)c3cc(Cl)cc(Cl)c3)CCC2=O)c1 (centres undefined) | n | n | n | n | n | x | x | x | x | x
Cc1cnc(C(=O)OC(C(=O)c2c[nH]c3ccccc23)c2ccccc2)cn1 (centres undefined) | n | -20 | n | -11 | n | 78% | n | 35% | 108 | n
CCN(C(=O)CSc1nc2n[nH]c(C)c2c(=N)n1-c1ccc(Cl)c(C)c1)c1cccc(C)c1 | n | -21 | n | -12 | n | 68% | n | 40% | 97 | 0.13
CC1(C)Oc2ccc3ccc(=O)oc3c2/C(=C/Nc2ccccc2)C1=O | n | -11.8 | n | -10.5 | n | 55.5% | n | n | 109.7 | n

Assay outcomes (PubChem BioAssay)
